# Results as given in ChEMBL document CHEMBL1139961, “Synthesis and evaluation of isoxazole derivatives as lysophosphatidic acid (LPA) antagonists” (Bioorg Med Chem Lett, 2007).
# Experiments:
# [1] = molecular target: Lysophosphatidic acid receptor 1 (Homo sapiens, UniProt Q92633); test: Antagonist activity at human recombinant LPA1 receptor expressed in CHOK1 cells assessed as inhibition of lysophosphatidic acid-induced intracellular calcium influx; assay type: functional, cell-based, CHO-K1
# Outline: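 LPA1-transfected CHO-K1 cells grown in aMEM/F12 with 400 µg/ml Zeocin and 7% FBS. Loaded with Fluo-3 AM in 20 mM Hepes/HBSS/2.5 mM probenecid, 1 h, 37 °C. Washed, resuspended with 0.1% BSA, 24,000 cells/well. FLIPR fluorescence (ex 488/em 540 nm) read before and after compound addition, with or without 1 µM LPA. IC50 is the mean of at least two runs.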
# [2] = molecular target: Lysophosphatidic acid receptor 1 (Rattus norvegicus, UniProt P61794); test: Antagonist activity at LPA1 receptor in rat hepatic stellate cells assessed as inhibition of lysophosphatidic acid-induced intracellular calcium influx; assay type: functional, cell-based
# Chain of Lysophosphatidic acid receptor 1 (Rattus norvegicus, UniProt P61794) (P61794 whole entry): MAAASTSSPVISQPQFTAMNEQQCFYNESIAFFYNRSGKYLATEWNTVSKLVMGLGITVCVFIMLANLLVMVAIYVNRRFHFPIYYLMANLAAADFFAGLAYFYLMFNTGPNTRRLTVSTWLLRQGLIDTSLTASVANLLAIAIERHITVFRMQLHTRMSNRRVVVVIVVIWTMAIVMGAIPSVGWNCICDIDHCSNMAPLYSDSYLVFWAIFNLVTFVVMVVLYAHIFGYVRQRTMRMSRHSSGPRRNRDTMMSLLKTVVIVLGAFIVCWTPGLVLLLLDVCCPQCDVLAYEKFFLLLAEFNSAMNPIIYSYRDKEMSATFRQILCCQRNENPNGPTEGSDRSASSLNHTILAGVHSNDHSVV
# Outline: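 Stellate cells isolated from male Wistar rat liver, seeded overnight at 24,000 cells/well. Loaded with 4 µM Fluo-3 AM in buffer (0.1% BSA, 20 mM Hepes, HBSS, 2.5 mM probenecid), 37 °C, 1 h, then FLIPR Ca2+ read. Test substance added with LPA at 5 µM final. LPA without compound = 100%, no LPA = 0%. IC50 is the mean of at least two runs.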
# Chain of Lysophosphatidic acid receptor 1 (Homo sapiens, UniProt Q92633) (Q92633 whole entry): as the sequence (P61794 whole entry) above, with A4I, S8I, Q22P, Y40H, V61I, D193E, H194N, V269I, N331S, N335T counted along it
IC50 [1] [nM],IC50 [2] [nM],SMILES
430,74,CC(OC(=O)Nc1conc1-c1ccc(CSCCS(=O)(=O)O)cc1)c1ccccc1Cl (centres undefined)
> 40000,> 20000,CC(OC(=O)Nc1ccccc1-c1ccc(CSCCC(=O)O)cc1)c1ccccc1Cl (centres undefined)
200,72,CC(OC(=O)Nc1conc1-c1ccc(CCCCC(=O)O)cc1)c1ccccc1Cl (centres undefined)
370,120,CC(OC(=O)Nc1conc1-c1ccc(CCC(C)(C)CC(=O)O)cc1)c1ccccc1Cl (centres undefined)
140,73,CC(OC(=O)Nc1conc1-c1ccc(NC(=O)CCC(=O)O)cc1)c1ccccc1Cl (centres undefined)
260,81,CC(OC(=O)Nc1cnoc1-c1ccc(CSCCC(=O)O)cc1)c1ccccc1Cl (centres undefined)
220,49,CC(OC(=O)Nc1conc1-c1ccc(CSCCC(=O)O)cc1)c1ccccc1Cl (centres undefined)
130,100,CC(OC(=O)Nc1conc1-c1ccc(CCSCC(=O)O)cc1)c1ccccc1Cl (centres undefined)
170,56,CC(OC(=O)Nc1conc1-c1ccc(CSCCC(=O)O)cc1)C1=C(Cl)CCCC1 (centres undefined)
130,29,CC(OC(=O)Nc1conc1-c1ccc(CSCCC(=O)O)cc1)C1=C(Cl)CCC1 (centres undefined)
510,160,Cc1noc(-c2ccc(CSCCC(=O)O)cc2)c1NC(=O)OC(C)c1ccccc1Cl (centres undefined)
280,110,CC(OC(=O)Nc1conc1-c1ccc(CS(=O)(=O)CCC(=O)O)cc1)c1ccccc1Cl (centres undefined)
